# Legend:
# wtBcr-Abl-Ba/F3 = assay: Antiproliferative activity on wtBcr-Abl-Ba/F3; type: cell-based, murine; conditions: for cellular Bcr-Abl inhibitory activity (in words): wild-type Bcr-Abl
# parental Ba/F3 = assay: Cytotoxicity on parental Ba/F3 cells; type: cell-based, murine; conditions: Mus musculus, BaF3, read-out: cellular EC50 Wt-Ba/F3
# In short: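 Untransfected IL-3-dependent Ba/F3 cells were grown in RPMI 1640 with 10% FBS, 1% L-glutamine and 10% WEHI-conditioned medium as the IL-3 source, at 37 °C under 5% CO2. Cells were exposed to test compound for 48 h, and viability was measured by CellTiter-Glo luminescence.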
# T315I Bcr-Abl [1] = assay: Antiproliferative activity on T315I Bcr-Abl mutant Ba/F3 cells; type: cell-based, murine; conditions: for EC50: Mus musculus, BaF3, read-out: cellular EC50 T315I
# In short: (§1)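 IL-3-dependent murine Ba/F3 cells were transfected with a pEYK vector carrying p210 Bcr-Abl with the point mutation. Cells were grown in RPMI 1640 with 10% FBS, 1% L-glutamine and 25 μg/mL zeocin at 37 °C under 5% CO2. Test compound was applied for 48 h, and proliferation was read by CellTiter-Glo luminescence.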
# E505K Bcr-Abl = assay: Antiproliferative activity on E505K Bcr-Abl mutant Ba/F3 cells; type: cell-based, murine; conditions: Mus musculus, BaF3, read-out: cellular EC50 E505K
# In short: as §1
# T315I Bcr-Abl [2] = conditions: cited from earlier work
# E255V Bcr-Abl = conditions: background statement, ref not given; cited from earlier work
# [3] = tested on: panel of 80 diverse kinases; conditions: cited from earlier work
# Y253H Bcr-Abl = conditions: background statement, ref not given; cited from earlier work
# [4] = tested on: 40 other tyrosine kinases; conditions: cited from earlier work
Structure (SMILES),cellular Bcr-Abl inhibitory activity (in words) (wtBcr-Abl-Ba/F3),other results
FC(F)(F)Oc1ccc(Nc2ccc(NCCN3CCOCC3)nn2)cc1 [9f],inactive,–
COc1ccc(Nc2cc(NCCN3CCOCC3)ncn2)cc1 [8b],complete loss of activity,–
FC(F)(F)Oc1ccc(Nc2cncc(NCCN3CCOCC3)n2)cc1 [9e],inactive,–
FC(F)(F)Oc1ccc(Nc2ccnc(NCCN3CCOCC3)n2)cc1 [9d],inactive,–
CS(=O)(=O)Nc1ccc(-c2cc(Nc3ccc(OC(F)(F)F)cc3)ncn2)cc1 [5h],–,EC50 (parental Ba/F3): > 10 µM; EC50 (T315I Bcr-Abl [1]): > 10 µM; EC50 (E505K Bcr-Abl): > 10 µM
FC(F)(F)c1ccc(Nc2cc(-c3ccncc3)ncn2)cc1 [9j],retained some activity,–
FC(F)(F)Oc1ccc(-c2cc(NCCN3CCOCC3)ncn2)cc1 [8e],complete loss of cellular activity,–
Fc1ccc(Nc2cc(-c3ccncc3)ncn2)cc1 [9h],complete loss in activity,–
CN(c1ccc(OC(F)(F)F)cc1)c1cc(-c2ccncc2)ncn1 [9g],complete loss of cellular activity,–
"FC(F)(F)Oc1ccc(Nc2ncnc(NCCN3CCOCC3)n2)cc1 [9l, N2-(2-morpholinoethyl)-N4-(4-(trifluoromethoxy)phenyl)-1,3,5-triazine-2,4-diamine]",inactive,–
"O=C(NCCO)c1cccc(-c2cc(Nc3ccc(OC(F)(F)F)cc3)ncn2)c1 [compound 2, N-(2-Hydroxyethyl)-3-(6-(4-(trifluoromethoxy)phenylamino)pyrimidin-4-yl)benzamide]",–,synergy with nilotinib on proliferation of T315I Bcr-Abl (in words) (T315I Bcr-Abl [2]): capable of synergizing
NC(=O)c1ccccc1-c1cc(Nc2ccc(OC(F)(F)F)cc2)ncn1 [5b],inactive,–
NC(=O)c1cccc(-c2cc(Nc3ccc(OC(F)(F)F)cc3)ncn2)c1 [compound 1],active,activity on E255V mutant (in words) (E255V Bcr-Abl): active; inhibition of biochemical activity of a panel of 80 diverse kinases (in words) [3]: did not inhibit; activity on Y253H mutant (in words) (Y253H Bcr-Abl): active; activity on T315I gatekeeper mutant (in words) (T315I Bcr-Abl [1]): inactive; inhibition of 40 other tyrosine kinases in cellular assays (in words) [4]: did not inhibit
FC(F)(F)Oc1ccc(CNc2cc(NCCN3CCOCC3)ncn2)cc1 [8g],completely inactive,–
"Cc1cn(-c2cc(NC(=O)c3ccc(C)c(Nc4nccc(-c5cccnc5)n4)c3)cc(C(F)(F)F)c2)cn1 [nilotinib, reference compound]",–,"EC50 (wtBcr-Abl-Ba/F3; Mus musculus, read-out: wt Bcr-Abl-Ba/F3 EC50): 40 nM"
FC(F)(F)Oc1ccc(Oc2cc(NCCN3CCOCC3)ncn2)cc1 [8d],complete loss of cellular activity,–
CN(c1ccc(OC(F)(F)F)cc1)c1cc(NCCN2CCOCC2)ncn1 [8a],complete loss of cellular activity,–
CN1CCN(C(=O)c2cc3c(Nc4ccc(OC(F)(F)F)cc4)ncnc3s2)CC1 [14d],–,"EC50 (parental Ba/F3): > 10 µM; fold more potent than 14c (wtBcr-Abl-Ba/F3; cellular Bcr-Abl EC50, versus compound lacking N-methylation (14c)): approximately 10 fold; EC50 (T315I Bcr-Abl [1]): > 10 µM; EC50 (E505K Bcr-Abl): > 10 µM"
